The source made the active and inactive calls. The rule behind the calls is not given here.

The source of these data is ChEMBL document CHEMBL4311932, “Novel zafirlukast derivatives exhibit selective antibacterial activity against Porphyromonas gingivalis” (Medchemcomm, 2019).

Data set [1] deals with Porphyromonas gingivalis. Kind of data set: Antibacterial activity against Porphyromonas gingivalis 381 assessed as bacterial growth inhibition at 10 uM measured after 2 hrs in anaerobic condition by WST1 assay relative to control. It is filed as functional. As to conditions: Porphyromonas gingivalis, 381, 2 h; read-out: GI. Summed up:
(§1)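 P. gingivalis 381 was grown anaerobically in BHI with 5 µg/mL hemin and 1 µg/mL menadione to log phase (3-4 h). Cultures at 10^6/well in 90 µL broth were exposed for 2 h, then given WST-1 for another 2 h. A450 was read with a 600 nm reference. % growth inhibition was taken against medium-only control, using DMSO vehicle and tetracycline 1 µg/mL as comparators.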

Data set [2] deals with Porphyromonas gingivalis. Kind of data set: Antibacterial activity against Porphyromonas gingivalis 381 assessed as bacterial growth inhibition at 100 uM measured after 2 hrs in anaerobic condition by WST1 assay relative to control. In kind it is functional. To be noted: Porphyromonas gingivalis, 381, 2 h; read-out: GI. In a few lines: as §1
For orientation: Tetrazolium dyes change colour on reduction, which living cells bring about.

In data set [3] the test system is Porphyromonas gingivalis. As to the kind of experiment: Antibacterial activity against Porphyromonas gingivalis 381 assessed as bacterial growth inhibition at 2.25 uM measured after 2 hrs in anaerobic condition by WST1 assay. It is filed as functional, organism-based.
Data set [4] is described as follows: Cytotoxicity against hTERT-immortalized human OKF6 cells assessed as reduction in cell viability after 24 hrs by tryphan blue staining based assay. To be noted: OKF6, 24 h. Summed up:
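OKF6/hTERT cells at 10^5/well in Ker-SFM were exposed for 24 h to 0, 1, 2.5, 5, 10, 15, 20, 25, 50 and 100 µM in DMSO. Viability was counted by trypan blue exclusion on an automated counter, in triplicate. IC50 was derived from a fitted concentration-response curve.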

In data set [5] the test system is Aggregatibacter actinomycetemcomitans. As to the kind of experiment: Antibacterial activity against Aggregatibacter actinomycetemcomitans JP2 assessed as bacterial growth inhibition at 1 to 100 uM after 2 hrs in anaerobic condition by WST1 assay. It is filed as functional, organism-based. In a few lines:
(§2)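 Log-phase cultures (3-4 h in BHI broth after overnight growth) were plated at 10^6 bacteria/well in 90 µL and treated for 2 h. WST-1 was then added for a further 2 h incubation, aerobic for S. sanguinis and anaerobic for the others, at 37 °C. A450 was read against a 600 nm reference. % inhibition = 100 × [OD(medium control) − OD(treated)]/OD(control). Compounds were dissolved in DMSO.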

Data set [6] deals with Streptococcus sanguinis. Kind of data set: Antibacterial activity against Streptococcus sanguinis ATCC 10556 assessed as bacterial growth inhibition at 1 to 100 uM after 2 hrs in aerobic condition by WST1 assay relative to control. In kind it is functional. Summed up:
as §2

The nature of data set [7]: Induction of apoptosis in hTERT-immortalized human OKF6 cells assessed as viable cells at 1 to 10 uM after 24 hrs by AnnexinV-FITC/propidium iodide staining based flow cytometry analysis relative to control. To be noted: read-out: Activity. Summed up:
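After 24 h treatment of OKF6/hTERT cells, adherent cells (trypsinized) were pooled with cells recovered from supernatants and washed in PBS. They were stained with FITC-Annexin V plus propidium iodide for 15 min at room temperature. At least 10,000 events were acquired per sample (excitation 488 nm, emission 530 nm), with viable, apoptotic and necrotic fractions reported against DMSO.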
(In general: Flow cytometry measures light scatter and fluorescence of single cells or particles in a stream.)

Data set [8] in a line: Cytotoxicity against hTERT-immortalized human OKF6 cells assessed as cell death at 1 to 10 uM after 24 hrs by tryphan blue staining based assay. Summed up:
(§3)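 OKF6/hTERT keratinocytes were grown in Ker-SFM with 25 µg/mL bovine pituitary extract and 0.2 ng/mL EGF at 37 °C, 5% CO2. Cells were seeded overnight at 10^5/well and exposed for 24 h to 1 or 10 µM in DMSO. Cells were then trypsinized, washed, mixed 1:1 with trypan blue and counted automatically for % live/dead. Two independent experiments were run in duplicate.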

Data set [9] deals with Veillonella parvula. Kind of data set: Antibacterial activity against Veillonella parvula ATCC 10790 assessed as bacterial growth inhibition at 1 to 100 uM after 2 hrs in anaerobic condition by WST1 assay. It is filed as functional, organism-based. In a few lines:
as §2

The subject of data set [10] is Fusobacterium nucleatum. As to the kind of experiment: Antibacterial activity against Fusobacterium nucleatum ATCC 25586 assessed as bacterial growth inhibition at 1 to 100 uM after 2 hrs in anaerobic condition by WST1 assay relative to control. In kind it is functional. Summed up:
as §2

Data set [11] deals with Porphyromonas gingivalis. As to the kind of experiment: Antibacterial activity against Porphyromonas gingivalis 381 assessed as bacterial growth inhibition at 1 uM measured after 2 hrs in anaerobic condition by WST1 assay relative to control. In kind it is functional. As to conditions: Porphyromonas gingivalis, 381, 2 h; read-out: GI. In a few lines: as §1
Data set [12] has as its system Actinomyces naeslundii. Kind of data set: Antibacterial activity against Actinomyces naeslundii ATCC 49340 assessed as bacterial growth inhibition at 1 to 100 uM after 2 hrs in anaerobic condition by WST1 assay. In kind it is functional, organism-based. In a few lines: as §2
The nature of data set [13]: Cytotoxicity against hTERT-immortalized human OKF6 cells assessed as cell viability at 1 uM after 24 hrs by tryphan blue staining based assay relative to control. To be noted: read-out: Activity. In a few lines:
as §3

Data set [14] deals with Porphyromonas gingivalis. Kind of data set: Antibacterial activity against Porphyromonas gingivalis 381 assessed as bacterial growth inhibition at 25 to 50 uM measured after 2 hrs in anaerobic condition by WST1 assay. It is filed as functional, organism-based.
The subject of data set [15] is Porphyromonas gingivalis. As to the kind of experiment: Bactericidal activity against Porphyromonas gingivalis 381 at 25 to 50 uM treated for 24 hrs and measured after 7 days incubation in anaerobic condition […]. It is filed as functional, organism-based. In a few lines: (§4)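 Viable-count assay on P. gingivalis 381 (10^6/well) grown anaerobically. Cultures were exposed for 24 h to agents dissolved in DMSO. 50 µL of 1:400 dilutions were spread on blood agar, and CFU/mL was counted after 7 days anaerobic incubation. Controls were medium or DMSO (negative) and tetracycline 2.25 µM (positive).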

Data set [16] relates to Porphyromonas gingivalis. As to the kind of experiment: Bactericidal activity against Porphyromonas gingivalis 381 at 10 uM treated for 24 hrs and measured after 7 days incubation in anaerobic condition by CFU counting relative to control. As to conditions: read-out: GI.
Data set [17] concerns Porphyromonas gingivalis. As to the kind of experiment: Bactericidal activity against Porphyromonas gingivalis 381 at 1 uM treated for 24 hrs and measured after 7 days incubation in anaerobic condition by WST1 assay relative to control. In kind it is functional. As to conditions: in the assay text read “by CFU counting” for “by WST1 assay”, read-out: GI. Summed up:
as §4

The subject of data set [18] is Porphyromonas gingivalis. As to the kind of experiment: Bactericidal activity against Porphyromonas gingivalis 381 at 100 uM treated for 24 hrs and measured after 7 days incubation in anaerobic condition […]. It is filed as functional, organism-based. In a few lines:
as §4

As for `COc1ccc(Cc2c[nH]c3ccccc23)cc1C(=O)NS(=O)(=O)c1ccccc1`, the inhibition of growth at 10 µM in [1] amounted to 40%. Further, the inhibition of growth at 100 µM in data set [2] came to 100%.
As for `CN(C)[C@@H]1C(O)=C(C(N)=O)C(=O)[C@@]2(O)C(O)=C3C(=O)c4c(O)cccc4[C@@](C)(O)[C@H]3C[C@@H]12`, the “growth inhibition (GI)” value in [3] is “Active”.
`COc1ccc(Cc2c[nH]c3ccccc23)cc1C(=O)NS(=O)(=O)c1ccccc1C`: in data set [1], the inhibition of growth at 10 µM is 80%. Besides, the inhibition of growth at 100 µM in data set [2] is 100%.
Consider `COc1ccc(Cc2cn(C)c3ccccc23)cc1C(=O)NS(=O)(=O)c1ccccc1C`, for which the IC50 in data set [4] came out at 16 µM. In addition, the inhibition of growth at 10 µM in data set [1] fell in the range of 90 to 100%. The inhibition entry in data set [5] and in data set [9] was “inactive” in each case. In addition, the “inhibition (INH)” value in [6] and in [10] was 20% each time. Further, in data set [7], the viability at 24 h, up to 10 µM fell in the range of 50 to 70%. In data set [8], the Activity entry is “Toxic”. For the same compound, in data set [2], the inhibition of growth at 100 µM is 100%. The inhibition of growth at 1 µM in data set [11] is 15 to 40%. Also, the “growth inhibition (GI)” value in data set [12] is “inactive”. Also, the viability at 24 h, 1 µM in data set [13] lay within 70 to 90%.
As for `COc1cc(C(=O)NS(=O)(=O)c2ccccc2C)ccc1Cc1cn(C)c2ccc(NC(=O)OC3CCCC3)cc12`, the “growth inhibition (GI)” value in [14] is “Active”. In [15], the result was Active.
For the compound `COc1ccc(Cc2cn(C)c3ccc([N+](=O)[O-])cc23)cc1C(=O)NS(=O)(=O)c1ccccc1`, the results for the inhibition of growth at 10 µM in data set [16] and in data set [1] were 100% and 90 to 100%, respectively. The IC50 in data set [4] is 54 µM. The inhibition entry in data set [5] and in data set [9] was “inactive” each time. The inhibition of growth at 1 µM is 60% in [17] and 15 to 40% in data set [11]. Besides, the “inhibition (INH)” value in data set [6] and in data set [10] was 20% in each case. The viability at 24 h, up to 10 µM in data set [7] was 50 to 70%. Besides, the Activity entry in data set [8] is “Non-Toxic”. The inhibition of growth at 100 µM in [2] is 100%. Also, the “growth inhibition (GI)” value in data set [12] is “inactive”. Besides, the result in data set [18] was Active. The viability at 24 h, 1 µM in data set [13] is 70 to 90%.
As to `COc1ccc(Cc2cn(C)c3ccc([N+](=O)[O-])cc23)cc1C(=O)NS(=O)(=O)c1ccccc1C`, the IC50 in data set [4] worked out at 230 µM. In addition, in data set [1], the inhibition of growth at 10 µM fell in the range of 90 to 100%. For the same compound, the inhibition entry in data set [5], in data set [9] and in data set [12] was “inactive” in each case. Moreover, the “inhibition (INH)” value in data set [6] and in data set [10] was 20% in each case. Moreover, the viability at 24 h, up to 10 µM in data set [7] lay within 50 to 70%. The Activity entry in data set [8] was “Toxic”. Besides, the inhibition of growth at 100 µM in data set [2] is 100%. Besides, the inhibition of growth at 1 µM in data set [11] lay within 15 to 40%. The outcome in data set [18] was Active. For the same compound, the viability at 24 h, 1 µM in [13] was 70 to 90%.
Take `Cn1cc(Cc2ccc(C(=O)NS(=O)(=O)c3ccccc3)cc2)c2ccccc21`: in data set [1], the inhibition of growth at 10 µM is 90 to 100%. For the same compound, the inhibition of growth at 100 µM in [2] came to 100%.
As for `COc1ccc(Cc2cn(C)c3ccccc23)cc1C(=O)NS(=O)(=O)c1ccccc1`, the inhibition of growth at 10 µM in data set [1] fell in the range of 90 to 100%. For the same compound, in data set [2], the inhibition of growth at 100 µM was determined as 100%.
Regarding `COc1cc(C(=O)NS(=O)(=O)c2ccccc2C)ccc1Cc1cn(C)c2ccccc12`, the inhibition of growth at 100 µM in [2] worked out at 60%.
Regarding `Cc1ccccc1S(=O)(=O)NC(=O)c1ccc(Cc2c[nH]c3ccccc23)cc1`, the inhibition of growth at 10 µM in [1] stood at 90%. Besides, the inhibition of growth at 100 µM in data set [2] worked out at 100%.
`COc1cc(C(=O)NS(=O)(=O)c2ccccc2)ccc1Cc1cn(C)c2ccccc12`: the inhibition of growth at 100 µM in data set [2] is 60%.
In the case of `O=C(NS(=O)(=O)c1ccccc1)c1ccc(Cc2c[nH]c3ccccc23)cc1`, the inhibition of growth at 10 µM in data set [1] worked out at 40%. For the same compound, the inhibition of growth at 100 µM in data set [2] was determined as 100%.

The IC50 is the point on the concentration scale where inhibition reaches its midpoint.
